# Bioassay records (PubChem)
# GSIS activator = GLuc luminescence reporter in INS-1E cells, primary screen for activators of glucose-dependent secretion of insulin | INS-1E GLuc reporter insulin secretion, 2-3 h | activation, % at 16.6 µM | 370,000 compounds, 0.61% hits | AID 743287, 2014;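 active = lowest replicate activation of at least 40%, so every replicate reaches that level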;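 note: 0% = median of neutral control wells and 100% = median of IBMX positive control wells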
# miR122 inh = miR-122 Renilla sensor signal increase in Huh7, primary screen, miR-122 inhibitor project, cell-based, single point, plate reader | Huh7 miR-122 Renilla luciferase sensor, 48 h; neutral wells = 0, positive control = 100 | activation (reporter increase), % at 12.5 µM | 340,000 compounds, 0.3% hits | AID 602342, 2012;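 active = mean replicate activation score at least 90 and every replicate individually at or above 90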;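 note: higher luciferase means less miR-122 activity so hits act as miR-122 inhibitors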
# F508del corr = F508del CFTR correction, initial screen, CFBE line, single point; activity (quench increase), % at 7.58 µM; 350,000 compounds, 0.36% hits; CFBE cells, YFP halide quenching; stimulated with forskolin plus potentiator P3; % fluorescence drop versus neutral controls;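 active = mean added fluorescence quench of at least 8% versus neutral control, with both replicates also reaching 8%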;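 note: cells transiently co-express mutant CFTR-F508del with the halide-sensitive YFP; corrector assay measuring rescue of mutant channel to the surface after 24 h compound exposure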
# rRNA inh HTS = reduced GFP signal of wild-type E. coli, primary screen, bacterial rRNA inhibitor project, GFP/RFP fluorescence, OD600, single point; E. coli WT GFP vs humanized-ribosome RFP mutants, 24 h; stronger effect = lower value; DMSO median 0, no signal -100; GFP signal change (wild-type ribosome), % (concentration not given with the values); 350,000 compounds, 1.6% hits; AID 720706, 2013;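 active = significant combined selectivity score with lowered wild-type GFP, culture density cut under 30%, mutant RFP and density less affected; inactive = any of these conditions unmet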
# Env fusion inh = inhibitors of HIV-1 Env-driven cell-cell fusion, primary screen, HeLa-JRFL effector, CEM21 target cells, luciferase; inhibition, % at 12.3 µM; 360,000 compounds, 1.1% hits;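 active = mean replicate inhibition score of at least 50 and every replicate individually at or above 50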;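 note: 0% = plate neutral controls and 100% = maraviroc near 300 nM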
# Cneo AK release = Cryptococcus neoformans cell lysis inducers, primary screen, AK release luminescence, single concentration; lysis activity, % at 15 µM; C. neoformans lysis, adenylate kinase release luminescence, 4 h; normalised: neutral wells 0, clomiphene wells 100; 360,000 compounds, 0.2% hits; AID 651654, 2012;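 active = mean lysis activity across replicates of at least 80%, whatever share of replicates individually reach that level; inactive = mean lysis activity below 80%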
#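 Assay system: log-phase C. neoformans yeast / Quantity: yeast cell density of 5 × 10^6 cells/mL / Medium: fresh YPD growth medium / Compound: single dose / Timing: static 4 h at 37 °C with compound, 1 h detection / Measured by: adenylate kinase release luminescence / Read-out: lysis from increased AK signal / Benchmarks: Clomiphene as positive lysis control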
# An asterisk follows results filed as active; . = no result shown; ! = a repeat was not active; [ ] = dose if it differs, or a comment. An excerpt weighted towards active compounds, which were near 3.1% of everything screened.
SMILES,GSIS activator,miR122 inh,F508del corr,rRNA inh HTS,Env fusion inh,Cneo AK release
O=C(Nc1ccc(NC(=O)c2cccs2)c(Cl)c1)c1ccco1,1.7,.,0.6,-27.1*,-10.5,.
O=[N+]([O-])c1ccc(C[n+]2cc(-c3ccc(Cl)c(Cl)c3)n3c2CCCCC3)cc1,15.9,.,3.7,-49.0*,2.2,.
C[C@H]1CN([C@@H](C)CO)C(=O)c2cccc(NC(=O)C3CCOCC3)c2O[C@@H]1CN(C)S(=O)(=O)c1cn(C)cn1,-5.5,29.9[16.7 µM],-3.0,1.2,.,-5.0
Nc1nc(N)nc(-c2ccc(Cl)cc2)n1,47.0*,.,.,.,-69.0,0.0
O=C(CCN1CCOCC1)c1ccccc1,105.2*,-2.5,-4.8,5.4,.,.
C[C@@H]1CN([C@@H](C)CO)C(=O)c2cc(C3=CCCC3)cnc2O[C@@H]1CN(C)S(C)(=O)=O,9.2,.,2.3,1.0,5.3[16.7 µM],-1.5
COC(=O)c1ccc(OC)c(CSc2nnc(COc3ccc(Cl)cc3)o2)c1,.,-2.3,.,.,60.0*,-2.7
N#Cc1c(-c2ccc(Br)cc2)cc(-c2cccnc2)nc1N,-1.2,.,-0.6,.,16.2,.
CCOc1ccc(CCNC(=O)COC(=O)COc2ccccc2C)cc1OCC,29.9,8.3,2.8,6.9,4.9,.
C=CCN([C@H](C(=O)OC)C(C)C)S(=O)(=O)CCNCc1ccccc1,-26.6,-1.2,-2.8,2.1,61.5*,4.4
O=C(C1CCCCC1)N1CC2(C1)[C@@H](c1ccccc1)[C@@H](CO)N2C(=O)NC1CCCC1,-2.2,.,1.4,-3.5,.,.
CCOC(=O)CN(C(=O)CSc1nnnn1C)c1ccccc1,-9.0,1.6,1.9,14.1,70.7*,0.4
O=C(c1ccccc1)c1ccccc1N1C(=O)C=CC1=O,192.4*,.,-8.1,0.8,5.0,.
Cc1ccc(C(=O)Nc2cccc(C(F)(F)F)c2)cc1Nc1cnccn1,5.3,5.6,10.3*,4.1,10.7,-2.1
CC(Cc1ccccc1)NC(=O)CC(c1ccccc1)c1ccccc1O (stereo not given),-57.6,.,-3.2,-38.8,11.3,0.0
CCN1CCN(CCCNC(=O)c2ccc(/C=C3/Sc4ccccc4N(Cc4ccccc4F)C3=O)cc2)CC1,99.9*,4.6,-3.5,-48.5,-4.7,14.7
O=C1CCCCC(=O)N(c2ccccc2)c2ccccc21,.,-3.9,.,.,-2.6,0.9
Cc1cccc(C2NC(=O)c3ccccc3N2)c1 (stereo not given),.,-0.4,-1.6,13.6,-100.3,.
CN(C)CC(=O)Nc1ccc2c(c1)[C@@H]1C[C@H](CC(=O)N3CCc4ccccc4C3)O[C@@H](CO)[C@@H]1O2,-7.2,1.7[16.7 µM],-3.0,1.9,-0.8[16.7 µM],-3.8
C/C=C/c1ccc([C@@H]2[C@H](CO)N(CC3CC3)[C@H]2CNC(=O)c2ccccc2)cc1,-5.5,-21.4[16.7 µM],10.5*,2.0,.,-2.1
CCn1c(O)c(N=Nc2ccc(Cl)c(C(=O)O)c2)c2ccccc21,-2.0,0.6,-0.9,-14.8,-9.0,1.9
CCCn1c2ccccc2c2nc3ccccc3nc21,.,-0.6,.,.,-259.5,13.0
CC(C)CC#Cc1cnc2c(c1)C(=O)N([C@H](C)CO)C[C@H](C)[C@H](CN(C)Cc1ccccc1)O2,-17.6,.,1.2,5.8,.,.
CC(=O)N(C)C[C@@H]1Oc2cc(C#CCC3CCCC3)ccc2S(=O)(=O)N([C@H](C)CO)C[C@H]1C,-9.7,-6.4[16.7 µM],2.4,-0.6,34.2[16.7 µM],-0.2
COc1cccc(/C=N/NC(=O)CNC(=O)C2COc3ccccc3O2)c1O (stereo not given),-1.1,.,.,-19.7*,20.1,.
SMILES,GSIS activator,miR122 inh,F508del corr,rRNA inh HTS,Env fusion inh,Cneo AK release
O=C(C[C@H]1CC[C@H]2[C@@H](COC[C@H](O)CN2CCC(F)(F)F)O1)NCc1ccc(Oc2ccccc2)cc1,-20.0,-0.4[16.7 µM],-3.2,-13.2,56.4*[16.7 µM],-0.7
O=[N+]([O-])c1ccc2nc(SCc3cn4cc(Cl)ccc4n3)[nH]c2c1,3.1,.,.,.,112.4*,.
CCOc1cc(N2CCOCC2)c(OCC)cc1NC(=O)CN1C(=O)NC2(CCCCC2)C1=O,-3.0,-9.7,22.2*,9.0,-7.8,0.1
Cc1ccc(S(=O)(=O)c2c(N)n(CCC(C)C)c3nc4ccccc4nc23)cc1,.,55.5,.,.,80.8*,6.5
Cc1nnc2sc(COc3ccccc3)nn2c1=O,10.3,-4.6,0.6,8.7,2.4,-1.5
C[C@@H]1CN([C@@H](C)CO)S(=O)(=O)c2ccc(/C=C/c3ccccc3)cc2O[C@@H]1CN(C)C(=O)c1ccccc1,6.6,-11.0[16.7 µM],-0.2,-2.4,11.4[16.7 µM],1.8
CCN(CC)CCn1c2ccccc2c2nc3ccccc3nc21,9.4,-7.2,24.2*,-28.7,-72.4,-2.7
O=C(CN1C(=O)NC(c2ccccc2)(c2ccccc2)C1=O)NCc1cccs1,-44.3,.,2.0,-35.6*,.,0.2
COc1cc(C(C[N+](=O)[O-])c2c(C)[nH]c3ccccc23)ccc1O (stereo not given),.,6.3,1.2,-13.0,-20.0,-2.0
CC(C)Cn1c2c(c(=O)[nH]c1=O)C(C(F)(F)F)(C(F)(F)F)N=C(CCC1CCCCC1)N2,54.5*,.,.,.,.,0.1
Cc1ccc(CNC(=S)Nc2ccc(OC(F)F)cc2C)cc1,8.9,.,.,1.8,-6.0,.
